Source: article PMC10348038 (Journal of Enzyme Inhibition and Medicinal Chemistry, 2023)

How the values were obtained:
[1] = molecular target: PD-1/PD-L1 interaction (Homo sapiens, UniProt Q9NZQ7); assay: HTRF PD1/PD-L1 binding assay; conditions: IC50 against the PD-1/PD-L1 interaction
[2] = tested on: p-mTOR; assay: Western blot of mTOR phosphorylation in MDA-MB-231 cells; format: cell-based; conditions: 4 μM, 48 h, MDA-MB-231, Western blot
Outline: (§1)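 MDA-MB-231 cells exposed to test compound at 1, 2 and 4 μM for 48 h. Lysates run on SDS-PAGE and transferred to PVDF. Membranes blocked 2 h in 5% BSA/TBST, then probed overnight at 4 °C with antibodies to AKT, p-AKT, mTOR and p-mTOR (1:1000). Mean ± SEM, n = 3.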

[3] = tested on: MCF-7; assay: CCK-8 cell viability assay, MCF-7; format: cell-based; conditions: Homo sapiens, MCF7, 60 h, read-out: IC50 MCF-7
Outline: (§2)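 Cells grown in DMEM or RPMI-1640 with 10% FBS and 1% penicillin-streptomycin at 37 °C, 5% CO2. Seeded in 96-well plates at densities suited to each line's growth rate and settled 8 h, then exposed 60 h to test compound at 0, 1, 2, 4, 8, 16 and 32 μM from 10 mM DMSO stocks. […] CCK-8 added for 0.5–1 h, OD read at 450 nm, viability normalised to control; mean ± SEM, n = 3.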

[4] = tested on: MDA-MB-231 cells; assay: CCK-8 cell viability assay, MDA-MB-231; format: cell-based; conditions: Homo sapiens, MDA-MB-231, 60 h, read-out: IC50 MDA-MB-231
Outline: as §2

[5] = tested on: MDA-MB-231 cells; assay: Colony formation assay; format: cell-based; conditions: for Clone formation, result in words: positive controls, BMS-202 at 1 µM
Outline: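 MDA-MB-231 seeded at 500 cells/well in 6-well plates, in triplicate. […] Medium renewed every three days. At two weeks: PBS washes, 15 min fixation in 4% paraformaldehyde, 1% crystal violet stain. Colonies of more than 500 cells counted by image analysis; mean ± SEM, n = 3.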

[6] = tested on: PD-L1 mRNA; assay: qPCR of PD-L1 mRNA in MDA-MB-231 cells; format: cell-based; conditions: MDA-MB-231, 48 h
[7] = tested on: MDA-MB-231 tumour; assay: MDA-MB-231 tumour-bearing nude mouse model; format: in vivo, BALB/c nude mice; conditions: intraperitoneal, every 2 days, nine administrations, nude mice
Outline: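 Female BALB/c nude mice. MDA-MB-231 cells (within 10 passages) in PBS:Matrigel 1:1 at 3 × 10^7 cells/mL, 100 μL injected subcutaneously into the axilla. From about 200 mm3, test compound given intraperitoneally every 2 days in normal saline with 30% PEG400; cyclophosphamide as comparator. Tumour volume by callipers as length × width² × 0.5. Study ended when control tumours reached 1500 mm3. Tumours excised and weighed; inhibition rate from treated versus control tumour weight.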

[8] = tested on: A549; assay: CCK-8 cell viability assay, A549; format: cell-based; conditions: Homo sapiens, A549, 60 h, read-out: IC50 A549
Outline: as §2

[9] = tested on: p-AKT1 (Ser473); assay: Western blot of AKT phosphorylation in MDA-MB-231 cells; format: cell-based; conditions: 4 μM, 48 h, MDA-MB-231, Western blot
Outline: as §1

[10] = tested on: MDA-MB-231 cells; assay: Flow cytometry apoptosis analysis; format: cell-based; conditions: 48 h
[11] = tested on: MRC-5 cells; assay: CCK-8 cell viability assay, normal MRC-5 cells; format: cell-based; conditions: for IC50: Homo sapiens, MRC5, 60 h, read-out: IC50 MRC-5
Outline: as §2

[12] = molecular target: PD-L1 (Homo sapiens, UniProt Q9NZQ7); assay: Western blot of PD-L1 protein expression in MDA-MB-231 cells; format: cell-based; conditions: MDA-MB-231, 48 h, 1, 2 and 4 μM
Sequence of PD-L1 (Q9NZQ7 19-290): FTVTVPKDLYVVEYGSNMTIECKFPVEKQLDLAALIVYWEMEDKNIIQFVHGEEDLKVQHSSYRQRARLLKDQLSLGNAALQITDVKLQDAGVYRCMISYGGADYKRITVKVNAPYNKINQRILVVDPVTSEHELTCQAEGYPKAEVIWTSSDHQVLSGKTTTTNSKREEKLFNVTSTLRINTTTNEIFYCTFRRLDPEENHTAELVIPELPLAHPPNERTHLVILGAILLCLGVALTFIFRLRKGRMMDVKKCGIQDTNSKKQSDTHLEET
Outline: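 MDA-MB-231 cells treated 48 h with test compound at 1, 2 and 4 μM, BMS202 as positive control; in a further arm, 4 μM with or without GSK-3β inhibitor (40 nM) for 48 h. Lysates separated by SDS-PAGE, transferred to PVDF, blocked 2 h in 5% BSA/TBST, probed overnight at 4 °C with anti-PD-L1 (1:1000). Mean ± SEM, n = 3.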

[13] = tested on: MDA-MB-231 cells; assay: Wound healing assay; format: cell-based
[14] = tested on: HCC827; assay: CCK-8 cell viability assay, HCC827; format: cell-based; conditions: Homo sapiens, HCC827, 60 h, read-out: IC50 HCC827
Outline: as §2

Sequence of PD-1/PD-L1 interaction (Q9NZQ7 19-238 limits assumed): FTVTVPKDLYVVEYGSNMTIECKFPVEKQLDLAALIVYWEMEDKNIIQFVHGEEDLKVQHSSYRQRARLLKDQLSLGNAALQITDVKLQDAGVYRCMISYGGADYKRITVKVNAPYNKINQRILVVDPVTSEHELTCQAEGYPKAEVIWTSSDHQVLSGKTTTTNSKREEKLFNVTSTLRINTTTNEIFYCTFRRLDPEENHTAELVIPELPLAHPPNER

Question: Which IC50 [1] does the source give for `N#Cc1cccc(COc2cc(OCc3cccc(-c4cc(F)ccc4F)c3F)ccc2CNCCO)c1` [7b-2, 3-[2-[(2-Hydroxy-ethylamino)-methyl]-5-(2,2',5'-trifluoro-biphenyl-3-ylmethoxy)-phenoxymethyl]-benzonitrile] here?
Answer: < 1 µM

Question: What does the source list for `Cc1c(COc2ccc(CNCCN)c(OCc3ccccc3)c2)cccc1-c1ccccc1F` [12j-4, N^1-[2-Benzyloxy-4-(2'-fluoro-2-methyl-biphenyl-3-ylmethoxy)-benzyl]-ethane-1,2-diamine]?
Answer: Inhibition rate of phosphorylated mTOR expression [2]: 40%; IC50 [3]: 4.71 ± 0.44 µM; IC50 [4]: 2.68 ± 0.27 µM; MDA-MB-231 cells' proliferation rate (clone formation) ([5]; 1 µM, treated 24 h, colonies after two weeks): 40%; PD-L1 mRNA, result in words [6]: decreased; Tumour inhibition rate ([7]; 10 mg/kg): 39.04%; Tumour inhibition rate ([7]; 20 mg/kg): 62.54%; IC50 [8]: 7.79 ± 0.69 µM; Inhibition rate of AKT type I phosphorylated form expression [9]: 90%; Apoptotic ratio ([10]; 4 μM): exceeded 40.42%; IC50 [11]: 10.3 ± 0.12 µM; IC50 against MRC-5 cells relative to IC50 against MDA-MB-231 cells ([11]; selectivity normal vs cancer cells): 3.83 fold; PD-L1 protein expression, result in words [12]: down-regulated; inhibition at 1 µM ([13]; Homo sapiens, MDA-MB-231, read-out: Migration inhibition rate): 50%; IC50 [14]: 3.24 ± 0.09 µM

Question: `COc1c(COc2ccc(CN[C@H](CO)C(=O)O)c(OCc3cncc(C#N)c3)c2)cccc1-c1ccccc1F` [13h-1, N-[2–(5-Cyano-pyridin-3-ylmethoxy)-4-(2'-fluoro-2-methoxy-biphenyl-3-ylmethoxy)-benzyl]-D-serine] was tested. Which IC50 [3] did it give?
Answer: 4.81 ± 0.45 µM

Question: What about the IC50 [4] of the same molecule?
Answer: 4.67 ± 0.79 µM

Question: And the IC50 [8]?
Answer: 7.27 ± 0.71 µM

Question: What about the IC50 [11] of the same molecule?
Answer: 9.31 ± 0.16 µM

Question: What about the IC50 [14] of the same molecule?
Answer: 6.16 ± 0.76 µM

Question: Which “Clone formation, result in words” value [5] does the source give for `CC(=O)O[C@H]1C(=O)[C@@]2(C)[C@H]([C@H](OC(=O)c3ccccc3)[C@]3(O)C[C@H](OC(=O)[C@H](O)[C@@H](NC(=O)c4ccccc4)c4ccccc4)C(C)=C1C3(C)C)[C@]1(OC(C)=O)CO[C@@H]1C[C@@H]2O` [paclitaxel, reference compound] here?
Answer: Few colonies can be observed

Question: What about the Tumour cell apoptosis ([10]; 1 μM) of the same molecule?
Answer: approximately 60%

Question: With `COc1nc(OCc2cccc(-c3ccccc3)c2C)ccc1CNCCNC(C)=O` [BMS-202, reference compound] as the molecule, how does the “Clone formation, result in words” value [5] read?
Answer: scarce inhibition activity

Question: What about the “Migration inhibition, result in words” value ([13]; MDA-MB-231, positive control) of the same molecule?
Answer: can hardly inhibit the cancer cells’ migration

Question: With `N#Cc1cncc(COc2cc(OCc3cccc(-c4cc(F)ccc4F)c3F)ccc2CNCCO)c1` [7b-4, 5-[2-[(2-Hydroxy-ethylamino)-methyl]-5-(2,2',5'-trifluoro-biphenyl-3-ylmethoxy)-phenoxymethyl]-nicotinonitrile] as the molecule, how does the IC50 [1] read?
Answer: < 1 µM

Question: Which results are given for `COc1c(COc2cc(OCc3cccc(C#N)c3)c(CNCCO)cc2Cl)cccc1-c1ccccc1F` [13h-3, 3-{4-Chloro-5–(2'-fluoro-2-methoxy-biphenyl-3-ylmethoxy)-2-[(2-hydroxy-ethylamino)-methyl]-phenoxymethyl}-benzonitrile]?
Answer: IC50 [3]: 5.52 ± 0.57 µM; IC50 [4]: 4.96 ± 0.82 µM; IC50 [8]: 13.5 ± 0.86 µM; IC50 [11]: 11.1 ± 0.2 µM; IC50 [14]: 5.65 ± 0.56 µM
